In ChEMBL document CHEMBL1143019, “Hybrid molecules of estrone: new compounds with potential antibacterial, antifungal, and antiproliferative activities” (2007):
Values after ≈ are worked out from the molar mass of the structure shown.

Key:
Candida tropicalis [1] = assay: Antifungal activity against Candida tropicalis 156 after 48 hrs; assay type: functional
In short: (§1)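 Modified NCCLS M27-A broth microdilution with clinical isolates subcultured on Sabouraud dextrose agar. Suspensions diluted 1:50 in RPMI 1640 to give a final inoculum of 0.5–2.5×10³ CFU/mL for yeasts or 0.5–5×10⁴ CFU/mL for molds. The RPMI had L-glutamine, no bicarbonate, and 0.165 M MOPS to pH 7.0. Twofold dilutions from 250 to 0.49. Plates held at 35 °C, humid, without agitation. MIC is the lowest concentration giving ≥80% inhibition versus drug-free control, read at 24 and 48 h.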

Mycobacterium kansasii [2] = assay: Antimicrobial activity against Mycobacterium kansasii My 235/80 after 7 days; assay type: functional; conditions: 168 h
In short: (§2)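 Run in Šula semisynthetic liquid medium containing bovine serum. Compounds added as DMSO solutions at final concentrations of […]. Each strain was also inoculated onto Löwenstein–Jensen medium to control inoculum sterility and growth.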

K562 = assay: Antiproliferative activity against human K562 cells after 72 hrs; assay type: functional; conditions: K562, 72 h
In short: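 About 10,000 suspension cells per well in RPMI 1640 with 10% heat-inactivated FBS and penicillin/streptomycin, without HEPES. Exposed to 10 concentrations for 72 h at 37 °C in humidified 5% CO₂. Wells diluted 1:50 in CASYTON and counted electronically, each result the mean of three successive counts. GI50 is where the concentration–response curve crosses 50% of control cell count.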

Candida tropicalis [3] = assay: Antifungal activity against Candida tropicalis 156 after 24 hrs; assay type: functional; in short: as §1
Trichosporon beigelii [4] = assay: Antifungal activity against Trichosporon beigelii 1188 after 48 hrs; assay type: functional; in short: as §1
Lichtheimia corymbifera [5] = assay: Antifungal activity against Absidia corymbifera 272 after 48 hrs; assay type: functional; in short: as §1
Mycobacterium kansasii [6] = assay: Antimicrobial activity against Mycobacterium kansasii My 235/80 after 14 days; assay type: functional; conditions: 336 h; in short: as §2
Lichtheimia corymbifera [7] = assay: Antifungal activity against Absidia corymbifera 272 after 24 hrs; assay type: functional; in short: as §1
Aspergillus fumigatus [8] = assay: Antifungal activity against Aspergillus fumigatus 231 after 48 hrs; assay type: functional; in short: as §1
Mycobacterium kansasii [9] = assay: Antimicrobial activity against Mycobacterium kansasii My 6509/96 after 14 days; assay type: functional; conditions: 336 h; in short: as §2
Mycobacterium avium [10] = assay: Antimicrobial activity against Mycobacterium avium My 330/88 after 14 days; assay type: functional; conditions: 336 h
Trichosporon beigelii [11] = assay: Antifungal activity against Trichosporon beigelii 1188 after 24 hrs; assay type: functional; in short: as §1
Trichophyton benhamiae [12] = assay: Antifungal activity against Trichophyton mentagrophytes 445 after 120 hrs; assay type: functional, Arthroderma benhamiae
In short: (§3)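 Same modified M27-A microdilution with the mold inoculum of 0.5–5×10⁴ CFU/mL. Medium was RPMI 1640 with L-glutamine, no bicarbonate, and 0.165 M MOPS at pH 7.0. Twofold dilutions from 250 to 0.49. Incubated at 35 °C in a humid atmosphere.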

Candida albicans [13] = assay: Antifungal activity against Candida albicans ATCC 44859 after 24 hrs; assay type: functional; conditions: ATCC 44859, 24 h; in short: as §1
[14] = tested on: Mycobacterium tuberculosis; assay: Antimicrobial activity against Mycobacterium tuberculosis My 331/88 after 14 days; assay type: functional; conditions: 336 h
Pichia kudriavzevii [15] = assay: Antifungal activity against Candida krusei E28 after 24 hrs; assay type: functional; in short: as §1
Candida albicans [16] = assay: Antifungal activity against Candida albicans ATCC 44859 after 48 hrs; assay type: functional; conditions: ATCC 44859, 48 h; in short: as §1
Nakaseomyces glabratus [17] = assay: Antifungal activity against Candida glabrata 20/I after 24 hrs; assay type: functional; in short: as §1
HeLa = assay: Cytotoxicity against human HeLa cells after 72 hrs; assay type: functional; conditions: for CC50: Homo sapiens, HeLa, 72 h
In short: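 About 10,000 cells per well in RPMI 1640 were preincubated 48 h without compound. The 10 test concentrations were then applied onto the monolayers and incubated 72 h at 37 °C in humidified 5% CO₂. Monolayers fixed with glutaraldehyde, stained with 0.05% methylene blue, and eluted with 0.33 N HCl; optical density measured at 630 nm.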

Aspergillus fumigatus [18] = assay: Antifungal activity against Aspergillus fumigatus 231 after 24 hrs; assay type: functional; in short: as §1
Nakaseomyces glabratus [19] = assay: Antifungal activity against Candida glabrata 20/I after 48 hrs; assay type: functional; in short: as §1
L929 = assay: Antiproliferative activity against mouse L929 cells after 72 hrs; assay type: functional; conditions: L929, 72 h
In short: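 About 10,000 adherent cells per well in RPMI 1640 with 10% heat-inactivated FBS and penicillin/streptomycin, without HEPES. Exposed to 10 concentrations for 72 h at 37 °C in humidified 5% CO₂. Monolayers fixed with glutaraldehyde, stained 15 min with 0.05% methylene blue, and eluted with 0.33 N HCl; OD read at 630 nm. GI50 derived from dose–response curves relative to control.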

Mycobacterium kansasii [20] = assay: Antimicrobial activity against Mycobacterium kansasii My 6509/96 after 7 days; assay type: functional; conditions: 168 h; in short: as §2
Pichia kudriavzevii [21] = assay: Antifungal activity against Candida krusei E28 after 48 hrs; assay type: functional; in short: as §1
Trichophyton benhamiae [22] = assay: Antifungal activity against Trichophyton mentagrophytes 445 after 72 hrs; assay type: functional, Arthroderma benhamiae; in short: as §3
Mycobacterium kansasii [23] = assay: Antimicrobial activity against Mycobacterium kansasii My 235/80 after 21 days; assay type: functional; conditions: 504 h; in short: as §2
Mycobacterium avium [24] = assay: Antimicrobial activity against Mycobacterium avium My 330/88 after 21 days; assay type: functional; conditions: 504 h
[25] = tested on: Mycobacterium tuberculosis; assay: Antimicrobial activity against Mycobacterium tuberculosis My 331/88 after 21 days; assay type: functional; conditions: 504 h
Mycobacterium kansasii [26] = assay: Antimicrobial activity against Mycobacterium kansasii My 6509/96 after 21 days; assay type: functional; conditions: 504 h; in short: as §2

## Clc1ccc(-n2nnnc2SCc2ccccc2)cc1
Candida tropicalis [1]
  MIC: > 250 µM
Mycobacterium kansasii [2]
  MIC: 16 µM (≈ 4.84 µg/mL)
K562
  GI50: > 50 µg/mL
Candida tropicalis [3]
  MIC: > 250 µM
Trichosporon beigelii [4]
  MIC: > 250 µM
Lichtheimia corymbifera [5]
  MIC: > 250 µM
Mycobacterium kansasii [6]
  MIC: 32 µM (≈ 9.69 µg/mL)
Lichtheimia corymbifera [7]
  MIC: > 250 µM
Aspergillus fumigatus [8]
  MIC: 62.5 µM (≈ 18.9 µg/mL)
Mycobacterium kansasii [9]
  MIC: 16 µM (≈ 4.84 µg/mL)
Mycobacterium avium [10]
  MIC: 62.5 µM (≈ 18.9 µg/mL)
Trichosporon beigelii [11]
  MIC: > 250 µM
Trichophyton benhamiae [12]
  MIC: 62.5 µM (≈ 18.9 µg/mL)
Candida albicans [13]
  MIC: > 250 µM
[14]
  MIC: 16 µM (≈ 4.84 µg/mL)
Pichia kudriavzevii [15]
  MIC: > 250 µM
Candida albicans [16]
  MIC: > 250 µM
Nakaseomyces glabratus [17]
  MIC: > 250 µM
HeLa
  CC10: 5 µg/mL (≈ 16.5 µM)
  CC50: 50 µg/mL (≈ 165 µM)
Aspergillus fumigatus [18]
  MIC: 62.5 µM (≈ 18.9 µg/mL)
Nakaseomyces glabratus [19]
  MIC: > 250 µM
L929
  GI50: 16.7 µg/mL (≈ 55.2 µM)
Mycobacterium kansasii [20]
  MIC: 16 µM (≈ 4.84 µg/mL)
Pichia kudriavzevii [21]
  MIC: > 250 µM
Trichophyton benhamiae [22]
  MIC: 31.3 µM (≈ 9.48 µg/mL)

## NNC(=O)c1ccncc1 [ISONIAZID]
Mycobacterium kansasii [23]
  MIC: > 250 µM
Mycobacterium avium [24]
  MIC: > 250 µM
Mycobacterium kansasii [2]
  MIC: > 250 µM
[25]
  MIC: 1 µM (≈ 0.137 µg/mL)
Mycobacterium kansasii [6]
  MIC: > 250 µM
Mycobacterium kansasii [9]
  MIC: 4 µM (≈ 0.549 µg/mL)
Mycobacterium avium [10]
  MIC: > 250 µM
[14]
  MIC: 0.5 µM (≈ 0.0686 µg/mL)
Mycobacterium kansasii [20]
  MIC: 4 µM (≈ 0.549 µg/mL)
Mycobacterium kansasii [26]
  MIC: 8 µM (≈ 1.1 µg/mL)

## Cc1ccc(-n2nnnc2SCCCCCCCOc2ccc3c(c2)CC[C@@H]2[C@@H]3CC[C@]3(C)C(=O)CC[C@@H]23)cc1
Mycobacterium kansasii [23]
  MIC: > 500 µM
Candida tropicalis [1]
  MIC: > 250 µM
K562
  GI50: > 50 µg/mL
Candida tropicalis [3]
  MIC: > 250 µM
[25]
  MIC: > 500 µM
Trichosporon beigelii [4]
  MIC: > 250 µM
Lichtheimia corymbifera [5]
  MIC: > 250 µM
Mycobacterium kansasii [6]
  MIC: > 500 µM
Lichtheimia corymbifera [7]
  MIC: > 250 µM
Aspergillus fumigatus [8]
  MIC: > 250 µM
Mycobacterium avium [10]
  MIC: > 500 µM
Trichosporon beigelii [11]
  MIC: > 250 µM
Trichophyton benhamiae [12]
  MIC: > 250 µM
Candida albicans [13]
  MIC: > 250 µM
[14]
  MIC: 500 µM (≈ 279 µg/mL)
Pichia kudriavzevii [15]
  MIC: > 250 µM
Candida albicans [16]
  MIC: > 250 µM
Nakaseomyces glabratus [17]
  MIC: > 250 µM
HeLa
  CC10: 28.7 µg/mL (≈ 51.4 µM)
  CC50: > 50 µg/mL
Aspergillus fumigatus [18]
  MIC: 250 µM (≈ 140 µg/mL)
Nakaseomyces glabratus [19]
  MIC: > 250 µM
L929
  GI50: > 50 µg/mL
Pichia kudriavzevii [21]
  MIC: > 250 µM
Trichophyton benhamiae [22]
  MIC: > 250 µM

## C[C@@H]1[C@H](O)[C@@H](C)/C=C/C=C/C=C/C=C/C=C/C=C/C=C/[C@H](O[C@@H]2O[C@H](C)[C@@H](O)[C@H](N)[C@@H]2O)C[C@@H]2O[C@](O)(C[C@@H](O)C[C@@H](O)[C@H](O)CC[C@@H](O)C[C@@H](O)CC(=O)O[C@H]1C)C[C@H](O)[C@H]2C(=O)O [AMPHOTERICIN B]
Candida tropicalis [1]
  MIC: 0.07 µM (≈ 0.0647 µg/mL)
Candida tropicalis [3]
  MIC: 0.07 µM (≈ 0.0647 µg/mL)
Trichosporon beigelii [4]
  MIC: 2.16 µM (≈ 2 µg/mL)
Lichtheimia corymbifera [5]
  MIC: 2.16 µM (≈ 2 µg/mL)
Lichtheimia corymbifera [7]
  MIC: 1.08 µM (≈ 0.998 µg/mL)
Aspergillus fumigatus [8]
  MIC: 0.27 µM (≈ 0.25 µg/mL)
Trichosporon beigelii [11]
  MIC: 1.08 µM (≈ 0.998 µg/mL)
Candida albicans [13]
  MIC: 0.02 µM (≈ 0.0185 µg/mL)
Pichia kudriavzevii [15]
  MIC: 0.14 µM (≈ 0.129 µg/mL)
Candida albicans [16]
  MIC: 0.07 µM (≈ 0.0647 µg/mL)
Nakaseomyces glabratus [17]
  MIC: 0.04 µM (≈ 0.037 µg/mL)
Aspergillus fumigatus [18]
  MIC: 0.27 µM (≈ 0.25 µg/mL)
Nakaseomyces glabratus [19]
  MIC: 0.14 µM (≈ 0.129 µg/mL)
Pichia kudriavzevii [21]
  MIC: 0.14 µM (≈ 0.129 µg/mL)

## C[C@]12CC[C@@H]3c4ccc(OCCCCCCCSc5nnnn5-c5ccc(Cl)cc5)cc4CC[C@H]3[C@@H]1CCC2=O
Candida tropicalis [1]
  MIC: > 250 µM
K562
  GI50: > 50 µg/mL
Candida tropicalis [3]
  MIC: > 250 µM
Trichosporon beigelii [4]
  MIC: > 250 µM
Lichtheimia corymbifera [5]
  MIC: > 250 µM
Lichtheimia corymbifera [7]
  MIC: > 250 µM
Aspergillus fumigatus [8]
  MIC: > 250 µM
Trichosporon beigelii [11]
  MIC: > 250 µM
Trichophyton benhamiae [12]
  MIC: > 250 µM
Candida albicans [13]
  MIC: > 250 µM
Pichia kudriavzevii [15]
  MIC: > 250 µM
Candida albicans [16]
  MIC: > 250 µM
Nakaseomyces glabratus [17]
  MIC: > 250 µM
HeLa
  CC10: 50 µg/mL (≈ 86.3 µM)
  CC50: > 50 µg/mL
Aspergillus fumigatus [18]
  MIC: 250 µM (≈ 145 µg/mL)
Nakaseomyces glabratus [19]
  MIC: > 250 µM
L929
  GI50: > 50 µg/mL
Pichia kudriavzevii [21]
  MIC: > 250 µM
Trichophyton benhamiae [22]
  MIC: > 250 µM
